Reference: ChEMBL document CHEMBL4138104, “Indole carboxylic acid esters of melampomagnolide B are potent anticancer agents against both hematological and solid tumor cells” (Eur J Med Chem, 2017)

Key:
Assay type in all cases: functional
CCRF-CEM = assay: Growth inhibition of human CCRF-CEM cells incubated for 48 hrs by sulforhodamine B assay
Procedure, shortened: (§1)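 NCI-60 screen. Compounds were dosed at five concentrations spanning 10^-4 to 10^-8 M for 48 h at 37 °C. Cells were TCA-fixed, stained with 0.4% SRB and read at 515 nm against time-zero and vehicle controls. GI50 is the concentration giving a 50% reduction in net protein increase.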

HL-60(TB) = assay: Growth inhibition of human HL-60(TB) cells incubated for 48 hrs by sulforhodamine B assay; conditions: HL-60, 48 h
Procedure, shortened: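 Performed at NCI's 60-line screen. Cells grown in RPMI with 5% FBS and 2 mM L-glutamine, plated 5,000–40,000 cells/well and incubated 24 h at 37 °C before compound addition. DMSO stocks were diluted in medium with gentamicin, and five concentrations spanning 10^-4 to 10^-8 M were tested. Exposure was 48 h. Cells were fixed with TCA, stained with SRB, and read at 515 nm. GI50 taken from log dose-response curves as 50% reduction in net protein increase versus control.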

K562 = assay: Growth inhibition of human K562 cells incubated for 48 hrs by sulforhodamine B assay; conditions: K562, 48 h; procedure, shortened: as §1
MOLT-4 = assay: Growth inhibition of human MOLT4 cells incubated for 48 hrs by sulforhodamine B assay; conditions: MOLT-4, 48 h; procedure, shortened: as §1
RPMI-8226 = assay: Growth inhibition of human RPMI8226 cells incubated for 48 hrs by sulforhodamine B assay; conditions: RPMI-8226, 48 h; procedure, shortened: as §1
A549 = assay: Growth inhibition of human A549/ATCC cells incubated for 48 hrs by sulforhodamine B assay; conditions: A549, 48 h; procedure, shortened: as §1
HOP-92 = assay: Growth inhibition of human HOP92 cells incubated for 48 hrs by sulforhodamine B assay; conditions: HOP-92, 48 h; procedure, shortened: as §1
NCI-H226 = assay: Growth inhibition of human NCI-H226 cells incubated for 48 hrs by sulforhodamine B assay; conditions: NCI-H226, 48 h; procedure, shortened: as §1
NCI-H23 = assay: Growth inhibition of human NCI-H23 cells incubated for 48 hrs by sulforhodamine B assay; conditions: NCI-H23, 48 h; procedure, shortened: as §1
NCI-H322M = assay: Growth inhibition of human NCI-H322M cells incubated for 48 hrs by sulforhodamine B assay; procedure, shortened: as §1
NCI-H460 = assay: Growth inhibition of human NCI-H460 cells incubated for 48 hrs by sulforhodamine B assay; conditions: NCI-H460, 48 h; procedure, shortened: as §1
HCC 2998 = assay: Growth inhibition of human HCC2998 cells incubated for 48 hrs by sulforhodamine B assay; conditions: HCC 2998, 48 h; procedure, shortened: as §1
HCT-116 = assay: Growth inhibition of human HCT116 cells incubated for 48 hrs by sulforhodamine B assay; conditions: HCT-116, 48 h; procedure, shortened: as §1
HCT-15 = assay: Growth inhibition of human HCT15 cells incubated for 48 hrs by sulforhodamine B assay; conditions: HCT-15, 48 h; procedure, shortened: as §1
HT-29 = assay: Growth inhibition of human HT-29 cells incubated for 48 hrs by sulforhodamine B assay; conditions: HT-29, 48 h; procedure, shortened: as §1
KM12 = assay: Growth inhibition of human KM12 cells incubated for 48 hrs by sulforhodamine B assay; conditions: KM12, 48 h; procedure, shortened: as §1
SW-620 = assay: Growth inhibition of human SW620 cells incubated for 48 hrs by sulforhodamine B assay; conditions: SW-620, 48 h
Procedure, shortened: (§2)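 NCI-60 screen run at NCI. Cells grown in RPMI medium with 5% FBS and 2 mM L-glutamine, plated at 5,000–40,000 cells/well, and preincubated 24 h at 37 °C. Time-zero plates were TCA-fixed. Compounds came from DMSO stocks and were tested at five concentrations from 10^-4 to 10^-8 M for 48 h. Cells were then TCA-fixed, stained with 0.4% SRB, and OD read at 515 nm. GI50 is the concentration giving a 50% reduction in net protein increase versus control.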

SF-268 = assay: Growth inhibition of human SF268 cells incubated for 48 hrs by sulforhodamine B assay; conditions: SF-268, 48 h; procedure, shortened: as §1
SF-295 = assay: Growth inhibition of human SF295 cells incubated for 48 hrs by sulforhodamine B assay; conditions: SF-295, 48 h; procedure, shortened: as §1
SF-539 = assay: Growth inhibition of human SF539 cells incubated for 48 hrs by sulforhodamine B assay; conditions: SF-539, 48 h; procedure, shortened: as §1
SNB-19 = assay: Growth inhibition of human SNB19 cells incubated for 48 hrs by sulforhodamine B assay; conditions: SNB-19, 48 h; procedure, shortened: as §2
U-251 = assay: Growth inhibition of human U251 cells incubated for 48 hrs by sulforhodamine B assay; conditions: U-251, 48 h; procedure, shortened: as §2
LOX IMVI = assay: Growth inhibition of human LOXIMVI cells incubated for 48 hrs by sulforhodamine B assay; procedure, shortened: as §1
Malme-3M = assay: Growth inhibition of human MALME-3M cells incubated for 48 hrs by sulforhodamine B assay; procedure, shortened: as §1
SK-MEL-28 = assay: Growth inhibition of human SK-MEL-28 cells incubated for 48 hrs by sulforhodamine B assay; conditions: SK-MEL-28, 48 h; procedure, shortened: as §1
UACC-257 = assay: Growth inhibition of human UACC257 cells incubated for 48 hrs by sulforhodamine B assay; conditions: UACC-257, 48 h; procedure, shortened: as §2
UACC-62 = assay: Growth inhibition of human UACC62 cells incubated for 48 hrs by sulforhodamine B assay; conditions: UACC-62, 48 h; procedure, shortened: as §2
OVCAR-5 = assay: Growth inhibition of human OVCAR5 cells incubated for 48 hrs by sulforhodamine B assay; conditions: OVCAR-5, 48 h; procedure, shortened: as §1
OVCAR-8 = assay: Growth inhibition of human OVCAR8 cells incubated for 48 hrs by sulforhodamine B assay; conditions: OVCAR-8, 48 h; procedure, shortened: as §1
NCI/ADR-RES = assay: Growth inhibition of human NCI/ADR-RES cells incubated for 48 hrs by sulforhodamine B assay; procedure, shortened: as §1
SK-OV-3 = assay: Growth inhibition of human SKOV3 cells incubated for 48 hrs by sulforhodamine B assay; conditions: SK-OV-3, 48 h; procedure, shortened: as §1
A498 = assay: Growth inhibition of human A498 cells incubated for 48 hrs by sulforhodamine B assay; conditions: A498, 48 h; procedure, shortened: as §1
RXF 393 = assay: Growth inhibition of human RXF393 cells incubated for 48 hrs by sulforhodamine B assay; conditions: RXF 393, 48 h; procedure, shortened: as §1
SN12C = assay: Growth inhibition of human SN12C cells incubated for 48 hrs by sulforhodamine B assay; procedure, shortened: as §1
UO-31 = assay: Growth inhibition of human UO31 cells incubated for 48 hrs by sulforhodamine B assay; conditions: UO-31, 48 h; procedure, shortened: as §2
MCF7 = assay: Growth inhibition of human MCF7 cells incubated for 48 hrs by sulforhodamine B assay; conditions: MCF7, 48 h; procedure, shortened: as §1
[1] = Cytotoxicity against human M9-ENL1 cells assessed as reduction in cell viability by trypan blue staining-based assay
Procedure, shortened: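 M9-ENL1 AML cells (MLL-ENL-transduced human blood cells) plated at 10^6 cells/mL in alpha-MEM with 5% human plasma, 20% FBS, SCF, IL-3, IL-7 and FLT3. Drug diluted from DMSO stock into PBS, final DMSO ≤0.5%. After 24 h exposure, dead cells assessed by trypan blue and by flow cytometry (Annexin V/PI or Annexin V/7-AAD). Viability normalized to vehicle; EC50 from dose-response curves; triplicate.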

SMILES | GI50 (CCRF-CEM) | GI50 (HL-60(TB)) | GI50 (K562) | GI50 (MOLT-4) | GI50 (RPMI-8226) | GI50 (A549) | GI50 (HOP-92) | GI50 (NCI-H226) | GI50 (NCI-H23) | GI50 (NCI-H322M) | GI50 (NCI-H460) | GI50 (HCC 2998) | GI50 (HCT-116) | GI50 (HCT-15) | GI50 (HT-29) | GI50 (KM12) | GI50 (SW-620) | GI50 (SF-268) | GI50 (SF-295) | GI50 (SF-539) | also measured
C=C1C(=O)O[C@@H]2[C@H]3O[C@]3(C)CC/C=C(/COC(=O)c3cc4ccccc4s3)CC[C@@H]12 | 400 nM | 1890 nM | 810 nM | 1880 nM | 560 nM | 2040 nM | 1680 nM | 2000 nM | 1740 nM | 1980 nM | 2210 nM | 1750 nM | 590 nM | 400 nM | 490 nM | 1780 nM | 510 nM | 1540 nM | 3330 nM | 1600 nM | GI50 (SNB-19): 2090 nM; GI50 (U-251): 1520 nM; GI50 (LOX IMVI): 200 nM; GI50 (Malme-3M): 1820 nM; GI50 (SK-MEL-28): 1760 nM; GI50 (UACC-257): 1770 nM; GI50 (UACC-62): 1850 nM; GI50 (OVCAR-5): 2020 nM; GI50 (OVCAR-8): 1800 nM; GI50 (NCI/ADR-RES): 2140 nM; GI50 (SK-OV-3): 13900 nM; GI50 (A498): 10100 nM; GI50 (RXF 393): 1230 nM; GI50 (SN12C): 2060 nM; GI50 (UO-31): 1400 nM; GI50 (MCF7): 380 nM; EC50 [1]: 2700 nM
C=C1C(=O)O[C@@H]2[C@H]3O[C@]3(C)CC/C=C(/COC(=O)c3cc4ccccc4[nH]3)CC[C@@H]12 | 280 nM | 540 nM | 320 nM | 1510 nM | 260 nM | 2060 nM | 480 nM | 1470 nM | 1690 nM | 1680 nM | 1730 nM | 2140 nM | 190 nM | 210 nM | 270 nM | 2050 nM | 250 nM | 1590 nM | 1710 nM | 1320 nM | GI50 (SNB-19): 1600 nM; GI50 (U-251): 1890 nM; GI50 (LOX IMVI): 180 nM; GI50 (Malme-3M): 1560 nM; GI50 (SK-MEL-28): 1290 nM; GI50 (UACC-257): 1610 nM; GI50 (UACC-62): 1470 nM; GI50 (OVCAR-5): 1140 nM; GI50 (OVCAR-8): 1990 nM; GI50 (NCI/ADR-RES): 2200 nM; GI50 (SK-OV-3): 1650 nM; GI50 (A498): 1740 nM; GI50 (RXF 393): 1070 nM; GI50 (SN12C): 1740 nM; GI50 (UO-31): 880 nM; GI50 (MCF7): 300 nM; EC50 [1]: 1100 nM
